Active and inactive are the calls of the source. No cut-off for these calls is given here.
How the values were obtained:
[1] = molecular target: T1, Amyloid-beta precursor protein (Homo sapiens, UniProt P05067); experiment: Inhibition of amyloid beta (1 to 42) fibril formation at 10 uM after 1 hr by ThT spectrofluorometric analysis
Procedure, shortened: (§1)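 ThT diluted to 5 µM in 50 mM glycine buffer was then added. After 10 s of shaking, fluorescence was read at excitation 450 nm and emission 480 nm, as a measure of fibril formation.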

[2] = molecular target: T1, Amyloid-beta precursor protein; experiment: Inhibition of amyloid beta (1 to 42) fibril formation after 1 hr by ThT spectrofluorometric analysis; procedure, shortened: as §1
[3] = Cytotoxicity against mouse HT22 cells assessed as viability at 10 uM after 18 hrs by MTT assay; type: cell-based, HT-22; settings: read-out: Activity
Procedure, shortened: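 HT22 murine hippocampal cells were grown in DMEM with 10% FBS at 37 °C, 5% CO2, and plated at 5×10^3 cells/well. They were switched to plain DMEM and serum-starved for 1 h before exposure to compound at 10 µM for 18 h. MTT solution (5 mg/mL) was added for 4 h at 37 °C. Cells were solubilized in 50% DMF/10% SDS (pH 4.7) for 18 h, absorbance was read at 570/630 nm, and % cytotoxicity was calculated.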

[4] = molecular target: T1, Amyloid-beta precursor protein; experiment: Inhibition of amyloid beta (25 to 35)-induced cell death in mouse HT22 cells at 10 uM after 18 hrs by MTT assay; type: cell-based; settings: HT-22, values are per cent of control
Procedure, shortened: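 HT22 cells were plated at 5×10^3 cells/well, serum-starved in plain DMEM for 1 h, and pretreated with compound for 1 h. Aβ(25–35) was prepared as a 10 mM DMSO stock, diluted 10-fold in PBS, and aggregated for 1 h at room temperature. It was then added at a final 25 µM, and cells were incubated for 18 h. Viability was measured by MTT (4 h), then solubilization in DMF/SDS and absorbance at 570/630 nm.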

[5] = system: Mus musculus; experiment: Antialzheimer activity in ICR mouse assessed as increase in amyloid beta (1 to 42)-induced step-through latency at 100 mg/kg, po measured after 3 days by passive avoidance test; type: functional
Procedure, shortened: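 Male ICR mice got 50 µL of pre-aggregated Aβ(1–42) by ICV injection at 2.4 mm depth at bregma. The peptide was a 250 µM DMSO stock diluted in PBS to 10 nM and aggregated at 37 °C for 4 days. Oral compound was given at 100 mg/kg once daily, with testing on days 3–4. Training used a 0.25 mA, 3 s shock; step-through latency into the dark compartment was measured 24 h later. n = 10, mean ± SEM, t-test.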

[6] = system: Mus musculus; experiment: Antialzheimer activity in amyloid beta (1 to 42)-challenged ICR mouse assessed as decrease in escape latency at 100 mg/kg, po measured after 7 days by water maze test; type: functional, organism-based; parameters: dose 100 mg/kg
Procedure, shortened: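 Male ICR mice were injected ICV with 50 µL of pre-aggregated Aβ(1–42) at 10 nM. Compound was then supplied for 7 days in pellet feed, each pellet containing 3 mg. Water maze training ran on days 3–7, and escape latency was recorded across training sessions. n = 10, mean ± SEM.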

[7] = molecular target: T1, Amyloid-beta precursor protein; experiment: Inhibition of amyloid beta (1 to 42) aggregation at 2 uM after 2 hrs by SDS-PAGE and PICUP technique
Procedure, shortened: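 Aβ(1–42) was monomerized in HFIP (0.5 mM), dried, and redissolved in DMSO. It was incubated at 25 µM final in PBS (pH 7.3) with compound at 2 µM final for 2 h at 37 °C. Samples were photo-cross-linked (PICUP) with ammonium persulfate and Ru(bpy)3Cl2 using three 1 s irradiations, quenched, and boiled. Products were resolved on a 10–20% tris-tricine gel and silver-stained.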

[8] = system: Mus musculus; experiment: Antialzheimer activity in ICR mouse assessed as reduction in amyloid beta (1 to 42)-induced spontaneous memory loss at 100 mg/kg, po measured after 2 days by object recognition task relative to control; type: functional; parameters: scale not given: the % may be the effect or the level left
Procedure, shortened: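 Male ICR mice received ICV pre-aggregated Aβ(1–42) at 10 nM (50 µL, 2.4 mm depth at bregma), then compound at 100 mg/kg po once daily. Object recognition ran on days 2–3. Exploration was counted as the nose directed at an object within 2 cm and/or touching it, and objects were cleaned to avoid olfactory cues. Preference index = exploration time for new object / total exploration time. n = 10, mean ± SEM.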

[9] = system: Mus musculus; experiment: Antialzheimer activity in ICR mouse assessed as reduction in amyloid beta (1 to 42)-induced spontaneous memory loss at 100 mg/kg, po measured after 2 days by Y-maze test; type: functional; parameters: scale not given: the % may be the effect or the level left
Procedure, shortened: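 Aβ(1–42) at 10 nM in PBS (from a 250 µM DMSO stock) was aggregated at 37 °C for 6 days, then injected ICV (50 µL, 2.4 mm depth at bregma) into male ICR mice. Compound was given at 100 mg/kg po once daily, and the Y-maze test was on day 2. Each mouse explored a three-arm maze freely for 8 min. An entry counted when all four limbs were in an arm; spontaneous alternation was scored as three consecutive different-arm entries. n = 10, mean ± SEM.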

[10] = molecular target: T1, Amyloid-beta precursor protein; experiment: Viability of cells treated with amyloid beta (25 to 35) in mouse HT22 cells at 25 uM after 18 hrs by MTT assay; settings: HT-22

T1 sequence (P05067 whole entry): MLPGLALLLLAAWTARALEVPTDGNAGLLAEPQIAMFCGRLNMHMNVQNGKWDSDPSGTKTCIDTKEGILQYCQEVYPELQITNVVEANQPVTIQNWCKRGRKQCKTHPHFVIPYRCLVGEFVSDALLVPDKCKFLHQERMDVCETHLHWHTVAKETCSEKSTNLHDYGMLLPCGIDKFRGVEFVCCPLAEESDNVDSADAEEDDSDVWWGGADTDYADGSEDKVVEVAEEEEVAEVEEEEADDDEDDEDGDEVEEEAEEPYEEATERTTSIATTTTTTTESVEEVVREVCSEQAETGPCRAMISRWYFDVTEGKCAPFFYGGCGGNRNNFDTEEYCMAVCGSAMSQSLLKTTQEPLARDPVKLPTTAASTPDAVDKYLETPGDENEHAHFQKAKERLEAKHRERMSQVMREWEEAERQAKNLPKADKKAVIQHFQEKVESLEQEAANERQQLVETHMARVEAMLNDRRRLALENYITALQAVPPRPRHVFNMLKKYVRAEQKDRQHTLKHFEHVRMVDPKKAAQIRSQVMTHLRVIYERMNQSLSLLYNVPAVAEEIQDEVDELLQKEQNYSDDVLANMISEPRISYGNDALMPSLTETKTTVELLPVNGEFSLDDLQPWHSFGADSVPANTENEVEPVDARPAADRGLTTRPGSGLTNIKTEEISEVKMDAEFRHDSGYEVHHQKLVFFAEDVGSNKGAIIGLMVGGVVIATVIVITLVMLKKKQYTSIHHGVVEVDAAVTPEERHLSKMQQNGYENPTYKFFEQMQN

| Compound | inhibition [1] [%] | viability at 18 h, 10 µM [3] [%] | other results |
| --- | --- | --- | --- |
| CSc1nc(/C=C/c2ccc(N(C)C)c(O)c2)cc(/C=C/c2ccc(N(C)C)c(O)c2)n1 | 88.8 | 85.3 | IC50 [2]: 1100 nM |
| COc1nc(/C=C/c2ccc(O)c(N(C)C)c2)cc(/C=C/c2ccc(O)c(N(C)C)c2)n1 | 74.1 | 96.6 | viability, % of control [4]: 59% |
| CSc1nc(/C=C/c2cccc(O)c2)cc(/C=C/c2cccc(O)c2)n1 |  | 43.7 |  |
| CN(C)c1ccc(/C=C/c2cc(/C=C/c3ccc(N(C)C)c(O)c3)ncn2)cc1O | 93.7 | 133 | Time [5]: 118 s; IC50 [2]: 3400 nM; Activity [6]: Active; inhibition [7]: Active; Activity [8]: 7%; viability, % of control [4]: 76.6%; Activity [9]: 67% |
| CSc1nc(/C=C/c2ccc(O)c(N(C)C)c2)cc(/C=C/c2ccc(O)c(N(C)C)c2)n1 | 78.6 | 77.3 |  |
| C(=C\c1cccc(/C=C/c2ccccc2)c1)/c1ccccc1 | 19.8 |  |  |
| COc1ccc(/C=C/c2cccc(/C=C/c3ccc(OC)c(O)c3)c2)cc1O | 67.9 | 69.5 |  |
| COc1ccc(/C=C/c2cc(/C=C/c3ccc(OC)c(O)c3)nc(SC)n2)cc1O | 75.2 | 78.8 |  |
| COc1nc(/C=C/c2ccc(O)cc2)cc(/C=C/c2ccc(O)cc2)n1 | 67.4 | 101 |  |
| COc1cc(/C=C/c2cc(/C=C/c3ccc(O)c(OC)c3)nc(SC)n2)ccc1O | 67.6 | 79 |  |
| COc1cc(/C=C/c2cc(O)cc(/C=C/c3ccc(O)c(OC)c3)c2)ccc1O | 79 | 80.9 |  |
| COc1nc(/C=C/c2ccc(OC)c(O)c2)cc(/C=C/c2ccc(OC)c(O)c2)n1 | 55 | 98.4 |  |
| COc1ccc(/C=C/c2cc(O)cc(/C=C/c3ccc(OC)c(O)c3)c2)cc1O | 84.5 | 73.5 | IC50 [2]: 1600 nM |
| CN(C)c1ccc(/C=C/c2cccc(/C=C/c3ccc(N(C)C)c(O)c3)c2)cc1O | 56 | 101 |  |
| COc1nc(/C=C/c2ccccc2)cc(/C=C/c2ccccc2)n1 | 18.8 |  |  |
| Oc1cccc(/C=C/c2cccc(/C=C/c3cccc(O)c3)c2)c1 |  | 47 |  |
| COc1nc(/C=C/c2ccc(N(C)C)c(O)c2)cc(/C=C/c2ccc(N(C)C)c(O)c2)n1 | 90.4 | 101 | IC50 [2]: 800 nM; viability, % of control [4]: 67.4% |
| H-GSNKGAIIGLC-OH |  |  | viability [10]: 56% |

| Compound | inhibition [1] [%] | viability at 18 h, 10 µM [3] [%] | other results |
| --- | --- | --- | --- |
| COc1nc(/C=C/c2cccc(O)c2)cc(/C=C/c2cccc(O)c2)n1 |  | 45.9 |  |
| CN(C)c1cc(/C=C/c2cccc(/C=C/c3ccc(O)c(N(C)C)c3)c2)ccc1O | 63.9 | 95.7 |  |
| COc1cc(/C=C/c2cc(/C=C/c3ccc(O)c(OC)c3)ncn2)ccc1O | 79.3 | 216 | Time [5]: 118 s; IC50 [2]: 3200 nM; Activity [6]: Active; inhibition [7]: Active; Activity [8]: 13%; viability, % of control [4]: 103%; Activity [9]: 67% |
| CN(C)c1cc(/C=C/c2cc(/C=C/c3ccc(O)c(N(C)C)c3)ncn2)ccc1O | 83.5 | 146 | Time [5]: 118 s; IC50 [2]: 3700 nM; Activity [6]: Active; inhibition [7]: Active; Activity [8]: inactive; viability, % of control [4]: 85.3%; Activity [9]: 67% |
| COc1cc(/C=C/c2cccc(/C=C/c3ccc(O)c(OC)c3)c2)ccc1O | 71.5 | 74.8 |  |
| Oc1ccc(/C=C/c2cccc(/C=C/c3ccc(O)cc3)c2)cc1 | 58.4 | 102 |  |
| Oc1ccc(/C=C/c2cc(O)cc(/C=C/c3ccc(O)cc3)c2)cc1 | 80.7 | 37.4 | IC50 [2]: 1600 nM |
| CSc1nc(/C=C/c2ccc(O)cc2)cc(/C=C/c2ccc(O)cc2)n1 | 67.4 | 65.3 |  |
| Oc1cccc(/C=C/c2cc(O)cc(/C=C/c3cccc(O)c3)c2)c1 | 7.1 | 59.2 |  |
| Oc1ccc(/C=C/c2cc(/C=C/c3ccc(O)cc3)ncn2)cc1 | 64.3 | 104 |  |
| Oc1cc(/C=C/c2ccccc2)cc(/C=C/c2ccccc2)c1 | 19.8 |  |  |
| Oc1cccc(/C=C/c2cc(/C=C/c3cccc(O)c3)ncn2)c1 | 14.1 | 142 |  |
| C(=C\c1cc(/C=C/c2ccccc2)ncn1)/c1ccccc1 | 47.4 |  |  |
| CN(C)c1ccc(/C=C/c2cc(O)cc(/C=C/c3ccc(N(C)C)c(O)c3)c2)cc1O | 83.3 | 64.4 | IC50 [2]: 3300 nM |
| CSc1nc(/C=C/c2ccccc2)cc(/C=C/c2ccccc2)n1 | 11.6 |  |  |
| CN(C)c1cc(/C=C/c2cc(O)cc(/C=C/c3ccc(O)c(N(C)C)c3)c2)ccc1O | 74.2 | 66 |  |
| COc1nc(/C=C/c2ccc(O)c(OC)c2)cc(/C=C/c2ccc(O)c(OC)c2)n1 | 68 | 75.2 |  |

Source: ChEMBL document CHEMBL2057119, “Small molecules that protect against β-amyloid-induced cytotoxicity by inhibiting aggregation of β-amyloid” (Bioorg Med Chem, 2012)
